Measured values as given in ChEMBL document CHEMBL5335768, “Expanding the knowledge around antitubercular 5-(2-aminothiazol-4-yl)isoxazole-3-carboxamides: Hit-to-lead optimization and release of a novel antitubercular chemotype via scaffold derivatization” (Eur J Med Chem, 2023).
Converted amounts (≈) assume the structure as drawn. The source made the active and inactive calls. The calls are words filed in the database; no cut-off is given here.

What was measured:
[1] = Cytotoxicity against human THP-1 cells assessed as reduction in cell viability measured after 72 hrs by MTT assay; type: toxicity, cell-based
Summary of the method: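 THP-1 monocytes were differentiated to macrophages with PMA 100 ng/mL for 72 h. They were then exposed to compounds at 1, 10, 50 and 100 μM for 72 h, each tested twice. MTT at 1 mg/mL in RPMI with 5% FBS was added for 2 h at 37 °C; formazan was dissolved in DMSO and read at 570 nm. Viability is given as % of control; IC50 from non-linear regression.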

[2] = test system: Mycobacterium tuberculosis; assay: Antitubercular activity against Mycobacterium tuberculosis H37Rv assessed as inhibition of bacterial growth incubated for 7 days by REMA method; type: functional
Mycobacterium marinum = details: ATCC BAA-535, time 3.0 weeks
[3] = Mycobacterium tuberculosis, H37Rv, 168 h, time 7 day, read-out: MIC90

SMILES	MIC90 [2, 3] [µg/mL]	other results
Cc1ccc(NC(=O)c2cc(-c3csc(Nc4ccc(C)cc4)n3)on2)cc1	1 (≈ 2.56 µM)	IC50 at 72 h [1]: 47.5 µg/mL (≈ 122 µM)
O=C(Nc1cccc(F)c1)c1cc(C(=O)Nc2nc3ccccc3s2)on1	–	MIC90 ([2]; time 7.0 day): inactive; MIC90 (Mycobacterium marinum): inactive
O=C(Nc1cccc(O)c1)c1cc(C(=O)Nc2nc3ccccc3s2)on1	–	MIC90 ([2]; time 7.0 day): inactive; MIC90 (Mycobacterium marinum): inactive
O=C(Nc1ccccc1)c1cc(C(=O)Nc2nc3ccccc3s2)on1	–	MIC90 ([2]; time 7.0 day): inactive; MIC90 (Mycobacterium marinum): inactive
O=C(Nc1ccc(O)cc1)c1cc(C(=O)Nc2nc3ccccc3s2)on1	–	MIC90 ([2]; time 7.0 day): inactive; MIC90 (Mycobacterium marinum): inactive
Cc1ccc(Nc2nc(-c3cc(C(=O)Nc4ncc(C)s4)no3)cs2)cc1	> 20	–
Cc1ccc(Nc2nc(-c3cc(C(=O)Nc4ccccn4)no3)cs2)c(O)c1	> 20	–
Cc1ccc(Nc2nc(-c3cc(C(=O)Nc4cccc(C(F)(F)F)c4)no3)cs2)cc1	> 20	–
COc1ccc2sc(NC(=O)c3cc(C(=O)Nc4cccc(C)c4)no3)nc2c1	–	MIC90 ([2]; time 7.0 day): inactive; MIC90 (Mycobacterium marinum): inactive
NNC(=O)c1ccncc1 [ISONIAZID]	–	MIC90 ([2]; time 7 day): 0.025 µg/mL (≈ 0.182 µM)
O=C(Nc1ccccn1)c1cc(-c2csc(Nc3ccc(CO)cc3)n2)on1	> 20	–
Cc1ccc2nc(NC(=O)c3cc(C(=O)Nc4ccccn4)no3)sc2c1	–	MIC90 ([2]; time 7.0 day): inactive; MIC90 (Mycobacterium marinum): inactive
Cc1ccc(Nc2nc(-c3cc(C(=O)N4CCCC4)no3)cs2)cc1	> 20	IC50 at 72 h [1]: > 100 µg/mL
Cc1ccc(Nc2nc(-c3cc(C(=O)Nc4nccs4)no3)cs2)cc1	> 40	–
Cc1ccc(Nc2nc(-c3cc(C(=O)NCc4cccs4)no3)cs2)cc1	> 20	–
O=C(Nc1ccccn1)c1cc(-c2csc(Nc3cc(Cl)cc(Cl)c3)n2)on1	> 20	–
Cc1cc(C)cc(Nc2nc(-c3cc(C(=O)Nc4ccccn4)no3)cs2)c1	> 20	–
Cc1ccc(Nc2nc(-c3cc(C(=O)Nc4ccc(C)cc4C)no3)cs2)cc1	> 20	–

SMILES	MIC90 [2, 3] [µg/mL]	other results
O=C(Nc1ccccc1)c1cc(-c2csc(Nc3cc(F)cc(F)c3)n2)on1	> 20	–
Cc1ccc(Nc2nc(-c3cc(C(=O)Nc4ncccc4C)no3)cs2)cc1	> 20	–
Cc1ccc(Nc2nc(-c3cc(C(=O)Nc4ccccc4)no3)cs2)cc1O	2.5 (≈ 6.37 µM)	IC50 at 72 h [1]: > 100 µg/mL
Cc1cccc(NC(=O)c2cc(C(=O)Nc3nc4ccccc4s3)on2)c1	–	MIC90 ([2]; time 7.0 day): inactive; MIC90 (Mycobacterium marinum): inactive
Cc1ccc(Nc2nc(-c3cc(C(=O)Nc4cccnc4)no3)cs2)cc1	10 (≈ 26.5 µM)	–
Cc1ccc(Nc2nc(-c3cc(C(=O)Nc4ccccc4F)no3)cs2)cc1	1 (≈ 2.54 µM)	IC50 at 72 h [1]: 33.9 µg/mL (≈ 85.9 µM)
Cc1ccc(Nc2nc(-c3cc(C(=O)Nc4ccccn4)no3)co2)cc1	2.5 (≈ 6.92 µM)	IC50 at 72 h [1]: 70.9 µg/mL (≈ 196 µM)
Cc1ccc(Nc2nc(-c3cc(C(=O)Nc4ccc(Cl)cc4)no3)cs2)cc1	> 40	–
O=C(Nc1ccccc1)c1cc(-c2csc(Nc3ccc(CO)cc3)n2)on1	> 20	–
O=C(Nc1ccccc1)c1cc(-c2csc(Nc3cc(Cl)cc(Cl)c3)n2)on1	> 20	–
Cc1ccc(Nc2nc(-c3cc(C(=O)Nc4cc(C)cc(C)c4)no3)cs2)cc1	> 20	–
O=C(Nc1ccccn1)c1cc(-c2csc(Nc3cc(F)cc(F)c3)n2)on1	> 20	–
Cc1ccc(Nc2nc(-c3cc(C(=O)Nc4ccnnc4)no3)cs2)cc1	> 20	–
Cc1ccc(Nc2nc(-c3cc(C(=O)Nc4ccccc4O)no3)cs2)cc1	0.5 (≈ 1.27 µM)	IC50 at 72 h [1]: 53.1 µg/mL (≈ 135 µM)
CCOc1cccc(NC(=O)c2cc(-c3csc(Nc4ccc(C)cc4)n3)on2)c1	> 20	–
Cc1ccc(Nc2nc(-c3cc(C(=O)Nc4ccc(C)cc4Cl)no3)cs2)cc1	> 20	–
CN[C@@H]1[C@H](O[C@H]2[C@H](O[C@H]3[C@H](O)[C@@H](O)[C@H](N=C(N)N)[C@@H](O)[C@@H]3N=C(N)N)O[C@@H](C)[C@]2(O)C=O)O[C@@H](CO)[C@H](O)[C@H]1O [STREPTOMYCIN]	0.25 (≈ 0.43 µM)	–
CCOC(=O)c1cc(-c2cccc(Nc3ccc(C)cc3)n2)on1	1.25 (≈ 3.87 µM)	IC50 at 72 h [1]: > 100 µg/mL
